This note sets out measurements from ChEMBL document CHEMBL3351998, “Discovery of potent and specific dihydroisoxazole inhibitors of human transglutaminase 2” (J Med Chem, 2014).

Molecules are shown by their SMILES. Active and inactive are the calls of the source. The calls are words filed in the database; no cut-off is given here.

In assay [1] the target is T1, Protein-glutamine gamma-glutamyltransferase K (Homo sapiens) (UniProt P22735).
T1 sequence (whole entry): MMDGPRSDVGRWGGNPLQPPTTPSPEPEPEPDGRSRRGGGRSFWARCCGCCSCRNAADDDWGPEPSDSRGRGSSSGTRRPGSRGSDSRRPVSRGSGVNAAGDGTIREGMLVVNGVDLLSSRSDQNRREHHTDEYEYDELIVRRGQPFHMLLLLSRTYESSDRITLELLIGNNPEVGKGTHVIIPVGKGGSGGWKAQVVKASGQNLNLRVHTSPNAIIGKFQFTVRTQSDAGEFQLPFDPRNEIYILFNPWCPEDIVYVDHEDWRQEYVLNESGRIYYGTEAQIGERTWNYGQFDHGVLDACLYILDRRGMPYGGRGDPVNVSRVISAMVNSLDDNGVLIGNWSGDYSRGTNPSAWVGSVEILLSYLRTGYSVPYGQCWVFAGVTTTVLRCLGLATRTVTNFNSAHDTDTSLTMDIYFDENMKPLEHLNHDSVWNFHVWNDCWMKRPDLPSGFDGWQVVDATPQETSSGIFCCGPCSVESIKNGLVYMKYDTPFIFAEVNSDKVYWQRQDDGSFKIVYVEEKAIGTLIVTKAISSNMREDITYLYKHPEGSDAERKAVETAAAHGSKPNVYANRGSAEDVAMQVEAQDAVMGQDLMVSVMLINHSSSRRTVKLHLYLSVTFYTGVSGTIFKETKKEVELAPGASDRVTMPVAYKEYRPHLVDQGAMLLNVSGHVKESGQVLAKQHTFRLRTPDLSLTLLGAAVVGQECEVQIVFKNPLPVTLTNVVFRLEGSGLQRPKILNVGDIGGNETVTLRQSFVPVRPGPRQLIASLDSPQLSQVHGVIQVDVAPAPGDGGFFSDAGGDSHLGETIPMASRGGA
The assay can be described thus: Inhibition of human transglutaminase 1 using ((benzyloxy)carbonyl)-L-glutaminyl-L-serine peptide substrate assessed as Kinh/Ki ratio by GDH coupled assay. An outline of the steps:
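Recombinant His-tagged human TG1 from E. coli Rosetta 2 pLysS, final ~0.37 μM, in 200 mM MOPS pH 7.2, 5 mM CaCl2, 10 mM α-ketoglutarate, 300 μM NADH, 36 U/mL GDH. Z-Gln-Ser at 20/40 mM. Inhibitors typically at 100/33.3/11.1/3.7 μM (1% DMSO), added after ≥5 min enzyme pre-equilibration. NADH loss read at 340 nm; progress curves fitted to exponential decay, kinh/Ki from irreversible model.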

Assay [2] has as its target T2, Protein-glutamine gamma-glutamyltransferase (Homo sapiens) (UniProt P21980).
T2 sequence (whole entry): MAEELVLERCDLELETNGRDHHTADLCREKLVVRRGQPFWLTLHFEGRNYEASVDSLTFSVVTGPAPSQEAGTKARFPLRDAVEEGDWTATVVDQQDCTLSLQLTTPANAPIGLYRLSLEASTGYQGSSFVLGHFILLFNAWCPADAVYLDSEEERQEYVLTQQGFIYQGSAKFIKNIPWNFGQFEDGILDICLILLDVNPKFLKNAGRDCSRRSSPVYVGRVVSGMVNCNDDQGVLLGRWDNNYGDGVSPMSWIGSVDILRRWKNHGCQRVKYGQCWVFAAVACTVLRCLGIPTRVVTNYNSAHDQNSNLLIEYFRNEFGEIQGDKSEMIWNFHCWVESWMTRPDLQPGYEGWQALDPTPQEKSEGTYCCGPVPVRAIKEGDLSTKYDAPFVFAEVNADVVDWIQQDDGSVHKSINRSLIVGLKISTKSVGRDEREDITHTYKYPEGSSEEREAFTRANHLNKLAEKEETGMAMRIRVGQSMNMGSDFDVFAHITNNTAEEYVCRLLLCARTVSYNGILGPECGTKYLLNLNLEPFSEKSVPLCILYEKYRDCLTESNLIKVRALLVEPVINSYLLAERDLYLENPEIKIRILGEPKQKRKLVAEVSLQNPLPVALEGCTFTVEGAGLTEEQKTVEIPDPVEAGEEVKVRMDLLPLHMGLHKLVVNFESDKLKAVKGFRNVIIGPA
Nature of the assay: Inhibition of human transglutaminase 2 using ((benzyloxy)carbony l)-L-glutaminylglycine peptide substrate assessed as Kinh/Ki ratio by GDH coupled assay. An outline of the steps:
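Human TG2 (V224G variant) or codon-optimized murine TG2, E. coli-expressed, final ~0.34 and 0.22 μM respectively. Buffer: 200 mM MOPS pH 7.2, 5 mM CaCl2, 10 mM α-ketoglutarate, 300 μM NADH, 36 U/mL bovine GDH. Z-Gln-Gly at 10/20 mM. Inhibitors typically at 100/33.3/11.1/3.7 μM, 1% DMSO, added after ≥5 min pre-equilibration. A340 progress curves fitted to exponential decay; kinh/Ki from irreversible inhibition model.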

For `O=C(NC[C@@H]1CC(Br)=NO1)[C@@H]1C[C@@H](c2cccc(O)c2)CN1C(=O)OCc1cnc2ccccc2c1`, the Ratio in assay [1] came out at 38.7; in assay [2] it was 52.2.
Taken in the same sequence, the figures for `O=C(NC[C@@H]1CC(Br)=NO1)[C@@H]1CCCN1C(=O)OCc1cnc2ccccc2n1` were 15.4 and 1.6.
On to `O=C(NC[C@@H]1CC(Br)=NO1)[C@@H]1CCCN1C(=O)OCc1cccnc1`, for which the Ratio in assay [1] was 4.3; in assay [2], 4.6.
As to `CO[C@@H]1C[C@@H](C(=O)NC[C@@H]2CC(Br)=NO2)N(C(=O)OCc2cnc3ccccc3c2)C1`, the Ratio in assay [1] came to 7.7; in assay [2], 10.4.
For the molecule `C#CCO[C@@H]1C[C@@H](C(=O)NC[C@@H]2CC(Br)=NO2)N(C(=O)OCc2cnc3ccccc3c2)C1`, the figures for the Ratio in assay [1] and in assay [2] were 7.1 and 10.1, respectively.
Take `O=C(NC[C@@H]1CC(Br)=NO1)[C@@H]1C[C@@H](c2c[nH]c3ccc(F)cc23)CN1C(=O)OCc1cnc2ccccc2c1`: the Ratio in assay [1] was 48; in assay [2], 18.4.
Taken in the same sequence, the figures for `O=C(NC[C@@H]1CC(Br)=NO1)[C@@H]1C[C@@H](c2ccccc2O)CN1C(=O)OCc1cnc2ccccc2c1` were 29.5 and 33.8.
Taken in the same sequence, the figures for `N[C@@H]1C[C@@H](C(=O)NC[C@@H]2CC(Br)=NO2)N(C(=O)OCc2cnc3ccccc3c2)C1` were 3.1 and 2.6.
In the case of `O=C(NC[C@@H]1CC(Br)=NO1)[C@@H]1CCCN1C(=O)OCc1ccccc1`, the Ratio in assay [1] was found to be 4.5; in assay [2] it was 4.1.
With `O=C(NC[C@@H]1CC(Br)=NO1)[C@@H]1C[C@@H](F)CN1C(=O)OCc1cnc2ccccc2c1`, the Ratio in assay [1] worked out at 6.7; in assay [2], 7.3.
For the molecule `O=C(NC[C@@H]1CC(Br)=NO1)[C@@H]1CCN1C(=O)OCc1cnc2ccccc2c1`, the Ratio in assay [1] turned out to be 13.6; in assay [2], 14.4.
As for `O=C(NC[C@@H]1CC(Br)=NO1)[C@@H]1CCCN1C(=O)OCc1nc2ccccc2[nH]1`, the Ratio entry in assay [1] and in assay [2] was “inactive” each time.
Regarding `O=C(NC[C@@H]1CC(Br)=NO1)[C@@H]1CCCN1C(=O)OCc1ccncc1`, the Ratio was determined as 10.8 in assay [1] and 2.6 in assay [2].
In the case of `O=C(NC[C@@H]1CC(Br)=NO1)[C@@H]1C[C@@H](c2ccc(Cl)cc2)CN1C(=O)OCc1cnc2ccccc2c1`, the results for the Ratio in assay [1] and in assay [2] were 15.4 and 12, respectively.
For `C#CCOC(=O)N1CCC[C@H]1C(=O)NC[C@@H]1CC(Br)=NO1`, the Ratio in assay [1] is 0.7; in assay [2], 2.4.
Take `O=C(N[C@@H]1C[C@@H](C(=O)NC[C@@H]2CC(Br)=NO2)N(C(=O)OCc2cnc3ccccc3c2)C1)c1cccc(O)c1`: the Ratio worked out at 18.1 in assay [1] and 36.2 in assay [2].
For the molecule `O=C(N[C@@H]1C[C@@H](C(=O)NC[C@@H]2CC(Br)=NO2)N(C(=O)OCc2cnc3ccccc3c2)C1)c1ccccc1O`, the Ratio in assay [1] and in assay [2] was 37.1 throughout.
With `O=C(NC[C@@H]1CC(Br)=NO1)[C@@H]1CCCCN1C(=O)OCc1cnc2ccccc2c1`, the Ratio is 22.2 in assay [1] and 12 in assay [2].
Take `O=C(N[C@@H]1C[C@@H](C(=O)NC[C@@H]2CC(Br)=NO2)N(C(=O)OCc2cnc3ccccc3c2)C1)c1cnccn1`: the Ratio in assay [1] was 12; in assay [2], 15.7.
For `C[C@@]1(C(=O)NC[C@@H]2CC(Br)=NO2)CCCN1C(=O)OCc1cnc2ccccc2c1`, the Ratio was 2.4 in assay [1] and 2 in assay [2].
`O=C(NC[C@@H]1CC(Br)=NO1)[C@@H]1CCCN1C(=O)OCc1cccc(F)c1`: the Ratio in assay [1] stood at 5.6; in assay [2], 3.9.
Turning to `COc1cccc(COC(=O)N2CCC[C@H]2C(=O)NC[C@@H]2CC(Br)=NO2)c1OC`, the Ratio in assay [1] was determined as 1.7. The Ratio entry in assay [2] was “inactive”.
Take `O=C(N[C@@H]1C[C@@H](C(=O)NC[C@@H]2CC(Br)=NO2)N(C(=O)OCc2cnc3ccccc3c2)C1)c1ccccc1`: the Ratio in assay [1] is 24.6; in assay [2] it was 25.8.
Taken in the same sequence, the figures for `C[C@H](OC(=O)N1CCC[C@@H]1C(=O)NC[C@@H]1CC(Br)=NO1)c1cnc2ccccc2c1` were 8.7 and 3.7.
For the molecule `C[C@H](OC(=O)N1CCC[C@@H]1C(=O)NC[C@@H]1CC(Br)=NO1)c1ccc2ccccc2c1`, the Ratio in assay [1] was determined as 5.1; in assay [2], 2.9.
For `C[C@H](OC(=O)N1CCC[C@H]1C(=O)NC[C@@H]1CC(Br)=NO1)c1ccc2ccccc2c1` the same measures were 11.5 and 9.
With `O=C(NC[C@@H]1CC(Br)=NO1)[C@@H]1CCN(C(=O)OCc2cnc3ccccc3c2)C1`, the Ratio in assay [1] is 25.8; in assay [2], 8.8.
On to `O=C(NC[C@@H]1CC(Br)=NO1)[C@@H]1CCCN1C(=O)OCc1cccc(OCc2ccccc2)c1`, for which the Ratio came out at 3.9 in assay [1] and 4.8 in assay [2].
Regarding `Cn1c(COC(=O)N2CCC[C@H]2C(=O)NC[C@@H]2CC(Br)=NO2)nc2ccccc21`, in assay [1], the Ratio turned out to be 0.85. Besides, in assay [2], the Ratio result is “inactive”.
For the molecule `O=C(NC[C@@H]1CC(Br)=NO1)[C@@H]1C[C@@H](Cc2ccccc2)CN1C(=O)OCc1cnc2ccccc2c1`, the Ratio in assay [1] was found to be 23.1; in assay [2], 10.2.
For `O=C(NC[C@@H]1CC(Br)=NO1)[C@@H]1CCCN1C(=O)OCc1ccccn1`, the Ratio in assay [1] turned out to be 1.6; in assay [2], 1.2.
For the molecule `O=C(NC[C@@H]1CC(Br)=NO1)[C@@H]1C=C(c2ccccc2)CN1C(=O)OCc1cnc2ccccc2c1`, the Ratio stood at 18.9 in assay [1] and 11.1 in assay [2].
Taken in the same sequence, the figures for `O=C(NC[C@@H]1CC(Br)=NO1)[C@@H]1C[C@@H](NC(=O)C2(C(=O)O)CCC2)CN1C(=O)OCc1cnc2ccccc2c1` were 11.6 and 14.8.
In the case of `O=C(NC[C@@H]1CC(Br)=NO1)[C@@H]1CCCN1C(=O)OCc1ccnc2ccccc12`, the Ratio came to 12 in assay [1] and 2 in assay [2].
On to `O=C(NC[C@@H]1CC(Br)=NO1)[C@@H]1C[C@H](c2ccccc2)CN1C(=O)OCc1cnc2ccccc2c1`, for which the Ratio in assay [1] was 17.2; in assay [2], 17.7.
Regarding `C#Cc1ccc(COC(=O)N2CCC[C@H]2C(=O)NC[C@@H]2CC(Br)=NO2)cc1`, the figures for the Ratio in assay [1] and in assay [2] were 7.6 and 6.4, respectively.
Consider `CC(C)(C)OC(=O)N1CCC[C@H]1C(=O)NC[C@@H]1CC(Br)=NO1`, for which the Ratio in assay [1] came out at 2.3; in assay [2], 2.5.
Regarding `O=C(C[C@@H]1CCCN1C(=O)OCc1cnc2ccccc2c1)NC[C@@H]1CC(Br)=NO1`, the Ratio in assay [1] and in assay [2] was 1.3 in each case.
In the case of `O=C(NC[C@@H]1CC(Br)=NO1)[C@@H]1C[C@@H](c2cccc(Cl)c2)CN1C(=O)OCc1cnc2ccccc2c1`, the Ratio in assay [1] is 41.7; in assay [2], 25.3.
